Data reported in ChEMBL document CHEMBL1123469, “Synthesis and activity of 6-aryl-3-(hydroxypolymethyleneamino)pyridazines in animal models of epilepsy” (1986).

How the values were obtained:
Type in all cases: functional
[1] = tested on: Mus musculus; test: Compound was evaluated for the sedative property by the rotarod test at 20 mg/kg
Summary of the method: (§1)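 Motor coordination was tested on the rotorod in groups of 10 female Swiss CD1 mice (18-23 g). Drug or vehicle was given orally, test compounds in dilute HCl (pH 3), 60 min before testing.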

[2] = tested on: Mus musculus; test: Evaluated for Bicuculline-induced lethality (anticonvulsant activity) when administered orally in mice.; conditions: po
Summary of the method: (§2)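 Female Swiss albino CD1 mice (18-23 g), oral dosing (20 mL/kg); test compounds dissolved in dilute HCl (pH 3), reference drugs suspended in 5% gum tragacanth. Bicuculline challenge, scoring protection from seizures and from lethality. […] Weakly active agents reported as percent protected at the stated dose.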

[3] = tested on: Mus musculus; test: Evaluated for anticonvulsant activity when administered orally in mice by Maximal electroshock (MES).; conditions: po
Summary of the method: (§3)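 Female Swiss CD1 mice (18-23 g), groups of 10, were dosed orally at 20 mL/kg. Test compounds were given in dilute HCl (pH 3) and references in 5% gum tragacanth, 60 min before a 60-V alternating current for 0.3 s through corneal electrodes. Protection meant abolition of the hindlimb tonic extensor component.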

[4] = tested on: Mus musculus; test: Evaluated for Bicuculline-induced seizures (anticonvulsant activity) when administered orally in mice.; conditions: po
Summary of the method: (§4)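 Female Swiss CD1 mice (18-23 g) were dosed orally at 20 mL/kg, test compounds in dilute HCl (pH 3) and references in gum tragacanth. Protection against bicuculline- or pentylenetetrazole-induced clonic/tonic seizures and lethality was scored.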

[5] = tested on: Mus musculus; test: Compound was evaluated for Bicuculline-induced seizures (anticonvulsant activity)when administered orally in mice; conditions: po; summary of the method: as §2
[6] = species on record: Rattus norvegicus; test: Antagonist activity to generalized seizures kindled amygdaloid seizures in rats
Summary of the method: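 Male Sprague-Dawley rats (200-500 g), groups of 10, carried platinum electrodes in the right basolateral amygdala. They counted as kindled after stage-5 seizures on 3 consecutive days at 30-90 μA. A control stimulation was followed by an oral dose (5 mL/kg) and restimulation 1 h later. After-discharge duration and Racine seizure stage were compared with vehicle.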

[7] = tested on: Mus musculus; test: Compound was evaluated for the sedative properties by the rotarod test when 100 mg/Kg was administered in mice; summary of the method: as §1
[8] = tested on: Mus musculus; test: Anticonvulsant activity in Maximal electroshock (MES) when administered orally in mice; conditions: po; summary of the method: as §3
[9] = tested on: Mus musculus; test: Compound was evaluated for Bicuculline-induced lethality (anticonvulsant activity) when administered 20 mg/Kg orally in mice; summary of the method: as §2
[10] = tested on: Mus musculus; test: Anticonvulsant activity in tonic seizures when administered orally in mice; conditions: po
[11] = species on record: Papio hamadryas; test: Antagonist activity to generalized seizures Photically induced seizures in senegalese Papio papio baboons
Summary of the method: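 Naturally photosensitive baboons of both sexes (4-7 kg) were dosed orally, test compounds in dilute HCl (pH 3) and references in 5% gum tragacanth, at 4 mL/kg. They were photically stimulated at hourly intervals afterwards, and the myoclonic response was graded after Killam. Threshold active dose is the first dose that protected at least two of four animals for at least 2 h.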

[12] = tested on: Mus musculus; test: Anticonvulsant activity in Clonic seizures when administered orally in mice; conditions: po; summary of the method: as §4
[13] = tested on: Mus musculus; test: Compound was evaluated for the sedative property by the rotarod test at 10 mg/kg; summary of the method: as §1
[14] = tested on: Mus musculus; test: Compound was evaluated for anticonvulsant activity when administered 10 mg/kg orally in mice Maximal electroshock (MES); conditions: route oral; summary of the method: as §3
[15] = tested on: Mus musculus; test: Compound was evaluated for Bicuculline-induced seizures (anticonvulsant activity) when administered 10 mg/kg orally in mice; conditions: route oral; summary of the method: as §2
[16] = tested on: Mus musculus; test: Anticonvulsant activity when administered 100 mg/kg orally in mice Maximal electroshock (MES); conditions: route oral; summary of the method: as §3
[17] = tested on: Mus musculus; test: Evaluated for Bicuculline-induced seizures (anticonvulsant activity) when administered at 100 mg/kg orally in mice.; conditions: route oral; summary of the method: as §4
[18] = tested on: Mus musculus; test: Compound was evaluated for the sedative property by the rotarod test at 250 mg/kg
Summary of the method: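 Rotorod motor-coordination test in female Swiss albino CD1 mice (18-23 g). Groups of 10 mice dosed with test drug or vehicle 60 min before testing; test compounds dissolved in dilute HCl (pH 3).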

[19] = species on record: Mus musculus; test: Sedative properties by the rotarod test; summary of the method: as §1
[20] = tested on: Mus musculus; test: Compound was evaluated for Bicuculline-induced seizures (anticonvulsant activity) when administered 1 mg/kg orally in mice; conditions: route oral; summary of the method: as §2
[21] = tested on: Mus musculus; test: Compound was evaluated for the sedative property by the rotarod test at 1 mg/kg; summary of the method: as §1
[22] = tested on: Mus musculus; test: Compound was evaluated for anticonvulsant activity when administered 1 mg/kg orally in mice Maximal electroshock (MES); conditions: route oral; summary of the method: as §3
[23] = tested on: Mus musculus; test: Compound was evaluated for the sedative property by the rotarod test at 150 mg/kg; summary of the method: as §1
[24] = tested on: Mus musculus; test: Compound was evaluated for anticonvulsant activity when administered 250 mg/kg orally in mice Maximal electroshock (MES); conditions: route oral; summary of the method: as §3
[25] = tested on: Mus musculus; test: Compound was evaluated for Bicuculline-induced lethality (anticonvulsant activity) when administered 250 mg/kg orally in mice; conditions: route oral; summary of the method: as §2
[26] = tested on: Mus musculus; test: Compound was evaluated for Bicuculline-induced seizures (anticonvulsant activity) when administered 250 mg/kg orally in mice; conditions: route oral; summary of the method: as §4

O=C1CCN(c2ccc(-c3ccc(Cl)cc3Cl)nn2)CC1
Protected [1]: 50% | ED50 [2]: 7 mg/kg | ED50 [3]: 5 mg/kg | ED50 [4]: 7.3 mg/kg

O=C1NC(=O)C(c2ccccc2)(c2ccccc2)N1 [PHENYTOIN]
ED50 [5]: 11 mg/kg | Threshold active dose [6]: 20 mg/kg | Protected [7]: 30% | ED50 [8]: 23 mg/kg | Protected [9]: 25% | ED50 [10]: 7 mg/kg | Threshold active dose [11]: 50 mg/kg | ED50 [12]: > 80 mg/kg

OC1CCN(c2ccc(-c3ccccn3)nn2)CC1
Protected [13]: 20% | Protected [14]: 0% | Protected [15]: 0%

Oc1ccccc1-c1ccc(N2CCC(O)CC2)nn1
Protected [16]: 0% | Protected [17]: 0% | Protected [18]: 0%

CCC1(c2ccccc2)C(=O)NC(=O)NC1=O [PHENOBARBITAL]
ED50 [19]: 61 mg/kg | ED50 [5]: 5.8 mg/kg | Threshold active dose [6]: 20 mg/kg | ED50 [8]: 5.4 mg/kg | ED50 [2]: 5.2 mg/kg | ED50 [10]: 7 mg/kg | Threshold active dose [11]: 5 mg/kg | ED50 [12]: 15 mg/kg

NC(=O)N1c2ccccc2C=Cc2ccccc21 [CARBAMAZEPINE]
ED50 [19]: 95 mg/kg | Threshold active dose [6]: 10 mg/kg | ED50 [8]: 21 mg/kg | ED50 [2]: 16 mg/kg | ED50 [10]: 21 mg/kg | ED50 [4]: 29 mg/kg | Threshold active dose [11]: 100 mg/kg | ED50 [12]: > 100 mg/kg

CN(C)C(=O)OC1CCN(c2ccc(-c3ccc(Cl)cc3Cl)nn2)CC1
Protected [20]: 30% | Protected [21]: 20% | Protected [22]: 66%

OC1CCN(c2ccc(-c3cc(Cl)ccc3Cl)nn2)CC1
ED50 [2]: 101 mg/kg | Protected [23]: 10%

Oc1ccc(-c2ccc(N3CCC(O)CC3)nn2)cc1
Protected [24]: 25% | Protected [25]: 10% | Protected [26]: 0% | Protected [18]: 10%
